Screens as filed in PubChem BioAssay.
SENP6 block: inhibitors of human SENP6 protease. AID 2599. inhibition, % at 10 µM. 330,000 compounds, 1.8% hits. Recombinant SENP6 catalytic domain, aminoluciferin luminescence;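 active means inhibition above about 50% at the single tested dose, limit read from the data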;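 further: plate controls were DMSO wells with enzyme for no effect and DMSO wells lacking enzyme for full effect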
SENP1 inh: blocks the human SENP1 SUMO protease catalytic domain; inhibition, % at 10 µM; 360,000 compounds, 0.21% hits; Q9P0U3; recombinant SENP1 catalytic domain, CyPet-SUMO1-YPet FRET cleavage; AID 624204;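 active means inhibition at least 30% at 10 µM, raw YFP signal under a set limit, fluorescence ratio 0.5 to 1.5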;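 further: 0% = enzyme with DMSO and 100% = no enzyme wells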
Target sequence (Q9P0U3 419-644 limits assumed): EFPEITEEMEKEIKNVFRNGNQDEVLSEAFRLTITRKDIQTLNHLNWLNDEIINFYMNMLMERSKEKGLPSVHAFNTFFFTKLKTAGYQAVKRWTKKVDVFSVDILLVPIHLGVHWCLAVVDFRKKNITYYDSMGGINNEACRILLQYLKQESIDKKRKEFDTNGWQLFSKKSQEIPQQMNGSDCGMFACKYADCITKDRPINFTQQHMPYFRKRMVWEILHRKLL
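system = hSENP1 catalytic domain, recombinant | reagent = SFCypet-SUMO1-SFYpet substrate at 25 nM | doses = one dose per compound, 10 µM, 0.5% DMSO | incubation = enzyme reaction for 50 min at room temperature, dark | measured by = FRET, CFP and YFP emission | controls = no-enzyme low, enzyme-DMSO high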
SENP8 block-1: blocks human SENP8 cleavage of Nedd8 substrate; AID 602440; Q96LD8; 360,000 compounds, 0.64% hits; inhibition, % at 20 µM; recombinant SENP8, Nedd8 substrate fluorescence; in the data active means inhibition mostly above about 40%, no sharp cut-off; inactive means mostly below about 27%
SENP8 block-2: SENP8 protease inhibition | purified SENP8, Z-RLRGG-aminoluciferin cleavage, luminescence | inhibition, % at 10 µM | 330,000 compounds, 1.2% hits | AID 2540; in the data active means inhibition above about 50%
SENP7 inh: SENP7 protease inhibition | Q9BQF6 | recombinant SENP7, Z-RLRGG-aminoluciferin luminescence, 40 min | inhibition, % at 5 µM | 330,000 compounds, 1.5% hits;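 active means inhibition above about 50% at the single test dose, limit read from the data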;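 further: plate controls were DMSO with enzyme for no effect and no enzyme buffer wells for full effect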
Target sequence (Q9BQF6 706-1050 limits assumed): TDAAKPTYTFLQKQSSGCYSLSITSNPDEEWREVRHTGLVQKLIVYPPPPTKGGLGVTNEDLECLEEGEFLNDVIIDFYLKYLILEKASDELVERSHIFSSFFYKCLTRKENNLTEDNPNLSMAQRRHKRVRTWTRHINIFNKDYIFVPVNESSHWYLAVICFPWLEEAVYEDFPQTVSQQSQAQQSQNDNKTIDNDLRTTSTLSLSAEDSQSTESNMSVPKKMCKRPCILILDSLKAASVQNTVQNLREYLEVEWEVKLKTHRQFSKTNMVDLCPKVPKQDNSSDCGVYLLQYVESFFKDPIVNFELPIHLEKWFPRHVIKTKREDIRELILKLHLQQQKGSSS
* hit, by the source's call; x = not tested or not shown. Compounds with a hit are over-represented: about 2.5% of the library has one in this group of screens.

SMILES	SENP6 block	SENP1 inh	SENP8 block-1	SENP8 block-2	SENP7 inh
CSc1cccc(NC(=O)C(C)NS(=O)(=O)c2ccc(F)cc2)c1 (stereo unspecified)	2.7	-1.6	11.3	-1.9	6.4
O=C(CSc1cn(CC(=O)N2CCOCC2)c2ccccc12)N1CCOCC1	-2.3	0.4	10.3	0.6	6.6
O=C(O)CCn1nnc(-c2cccs2)n1	-8.9	-0.7	0.6	-4.8	-94.1
O=C(Oc1ccc[nH]c1=O)c1cc([N+](=O)[O-])cc([N+](=O)[O-])c1	88.2*	2.5	31.9	65.9*	43.3
CC(C)OCCCNC(=O)c1ccc(CN2CCc3ccccc3C2)cc1	-17.4	2.2	6.6	-9.2	0.1
Cc1nc2c(cc1C#N)C(=O)c1ccccc1-2	-4.7	2.6	15.8	3.9	-1.0
Cc1cc(-c2ccc(N=Nc3c(S(=O)(=O)O)cc4cc(S(=O)(=O)O)cc(N)c4c3O)c(C)c2)ccc1N=Nc1c(S(=O)(=O)O)cc2cc(S(=O)(=O)O)cc(N)c2c1O	26.2	x	x	72.2*	41.4
COc1cccc2c1C(=O)c1c(O)c3c(c(O)c1C2=O)C[C@@](O)(C(=O)CO)C[C@@H]3O[C@H]1C[C@H](N)[C@@H](O)[C@H](C)O1	8.9	97.0	51.9*	5.1	10.4
O=C(N/N=C/c1ccc(Br)cc1)c1ccc(Br)o1	86.4*	2.8	18.7	65.1*	76.5*
CC1CCN(CC2C(=O)O[C@@H]3C[C@@]4(C)CCC[C@H](C)C4=C[C@H]23)CC(C)(C)C1 (stereo partly specified)	3.2	0.3	21.4	0.2	3.0
O=C(O)c1cc(-c2ccc3c(c2)OCO3)nc2ccc(Cl)cc12	-5.1	-2.2	-371.6	0.4	-2.5
Nc1[nH]n2c(=O)cc(-c3ccccc3)nc2c1N=Nc1ccc(S(N)(=O)=O)cc1	17.4	5.7	59.9*	4.9	8.2
COc1ccccc1CNC(=O)CCNC(=O)c1ccco1	-1.3	1.5	-3.8	10.2	-8.3
O=C(CSc1nnc(NC(=O)c2ccccc2F)s1)NCc1ccco1	7.6	0.9	-12.9	-3.5	8.0
CC1(OC(=O)c2cccs2)C(=O)C=C2C=C3CCCN3C=C2C1=O (stereo unspecified)	-21.1	-10.0	58.6*	-3.3	8.6
CC(=O)Nc1cc(OC(C)=O)c2nonc2c1OC(C)=O	82.2*	1.9	32.9	70.4*	92.3*
NS(=O)(=O)c1ccc(CCNC(=O)c2ccc(NC3=NC4CS(=O)(=O)CC4S3)cc2)cc1 (stereo unspecified)	-24.8	1.3	19.2	9.5	9.3
COCC(C)n1c(C)cc(C(=O)COC(=O)c2cc(=O)[nH]c3ccccc23)c1C (stereo unspecified)	10.6	-2.4	-331.3	-15.5	-0.8
O=C(COC(=O)c1ccc2c(c1[N+](=O)[O-])C(=O)c1ccccc1C2=O)NC1CC1	37.9	1.8	34.2*	16.6	1.4
CC(C)NC(=O)c1cc(-c2ccc(F)cc2OC(C)C)n[nH]1	x	1.8	6.4	x	x
O=[N+]([O-])c1cccnc1N/N=C/c1ccccc1O	93.0*	3.7	10.1	86.7*	97.1*
CC(=O)c1ccc(NC(=S)Nc2cccc3cnccc23)cc1	87.4*	-16.3	-318.3	92.0*	61.1*
CCC(=O)c1coc2ccc(O)cc12	9.3	1.2	-19.3	-8.1	-11.8
O=c1[nH]c(C2CCN(S(=O)(=O)c3ccccc3)CC2)nc2c1nnn2Cc1c(F)cccc1Cl	2.3	1.6	5.7	2.0	3.3
CCOC(=O)C1CCN(S(=O)(=O)c2ccc3oc(=O)ccc3c2)CC1	0.3	-0.2	10.5	-6.1	-12.0
SMILES	SENP6 block	SENP1 inh	SENP8 block-1	SENP8 block-2	SENP7 inh
Cc1nc2sccc2c(=O)n1N	6.5	3.2	6.3	-0.4	-6.0
O=C1c2c(O)ccc(O)c2C(=O)c2c(NCCNCCO)ccc(NCCNCCO)c21	13.3	1.2	51.1*	17.4	14.5
COc1ccccc1C=NN1C(=O)CSC1=S	x	2.5	-5.6	x	x
CCCCCCCCN1C(=O)[C@H](CC(=O)NCCCN2CCCC2=O)C[C@@]2(C(=O)OC)CC(C)(C)CC=C12	x	5.4	21.8	x	x
O=c1cc(-c2ccc(O)cc2)oc2c(O)c(O)c(O)c(O)c12	44.3	-11.4	71.2*	24.0	11.4
O=C1C(NS(=O)(=O)c2cccs2)=C(N2CCN(c3cccc(Cl)c3)CC2)C(=O)c2ccccc21	22.6	13.6	69.7*	13.1	25.7
CN(C)c1ccc(/C=N/NC(=O)c2ccc3c(c2)OCO3)cc1	41.0	-19.4	-294.3	31.5	47.7
CCC/C(O)=C1\C(=O)CCCC1=NCCc1c(C)[nH]c2ccc(OC)cc12	-9.0	1.2	2.5	10.0	3.3
O=C1N/C(=N/Nc2ccccc2)S/C1=C\c1ccccc1	27.4	104.8*	20.5	-5.6	-2.6
Cc1occc1C(=O)N=Nc1c(O)n(C)c2ccccc12	72.8*	3.9	25.0	46.7	74.6*
CCOc1cc(C(=O)Nc2cc(C)on2)cc(OCC)c1OCC	-1.7	-0.6	10.3	-1.8	-6.9
N=C1/C(=C\c2ccc(-c3cccc(C(=O)O)c3)o2)C(=O)N=C2SC=C(c3ccccc3)N12	79.4*	-34.0	-80.4	46.1	-2.6
Cc1ccc(N=C2NC(=O)/C(=C/c3cccs3)S2)cc1C	-24.6	36.3*	16.8	-10.3	-2.9
NS(=O)(=O)c1ccc(N=Nc2c(-c3ccccc3)[nH]n(-c3nc(-c4ccccc4)cs3)c2=O)cc1	0.3	7.0	29.7	-13.2	-7.1
O=C1C=C(O)c2c(O)cc(O)c(O)c2C1=O	4.5	-44.5	46.8*	4.9	3.5
CC(C)OC(=O)c1ccc(COC(=O)c2cnccn2)cc1	58.7*	1.6	3.9	41.9	69.5*
COc1ccc(CN=Cc2[nH]c3ccc(Br)c(Cl)c3c2O)cc1	-1.8	-38.3	48.8*	5.7	0.4
Cc1ccc(C(NC(=O)C(C)C)c2cc([N+](=O)[O-])c3cccnc3c2O)cc1 (stereo unspecified)	1.6	-3.8	54.7*	0.6	-4.7
N/C(=N\OC(=O)CC1CCCCC1)c1cccc(Br)c1	36.9	4.5	6.3	11.9	22.5
CC(=O)c1ccc(N=Nc2c(C)[nH]n(-c3ccccc3)c2=O)cc1	-6.3	1.2	47.6*	-1.4	2.1
O=C(O)CC(C(=O)O)N1C(=O)/C(=C/C=C/c2ccco2)SC1=S (stereo unspecified)	-67.3	41.5*	8.8	-3.2	-12.4
CN(C(=O)c1ccc(Br)o1)C1(C)CCS(=O)(=O)C1 (stereo unspecified)	-15.3	0.4	3.6	-5.3	-0.5
CCOC(=O)C1=C(C)NC(=S)NC1c1ccc(OCC(=O)N2CCCCC2)cc1 (stereo unspecified)	8.3	0.3	2.0	2.5	3.8
CCCOC(=O)CCCN1C(=O)/C(=C2\SC(=S)N(CCCC(=O)OCCC)C2=O)SC1=S	-3.2	1.9	37.7*	3.1	-10.6
COc1ccc2c(-c3ccccc3)cc(SCC(=O)NC3CCS(=O)(=O)C3)nc2c1 (stereo unspecified)	-8.1	-0.8	-124.2	2.7	15.9
SMILES	SENP6 block	SENP1 inh	SENP8 block-1	SENP8 block-2	SENP7 inh
COc1ccccc1/C=C/C(=O)Nc1cccnc1	23.2	1.2	-15.6	9.1	6.1
Cc1ccc(C(=O)c2coc3c2C(=O)C(=O)c2ccccc2-3)cc1	23.1	2.8	55.9*	2.8	-2.3
NC(=S)N=Nc1c(O)n(CCCl)c2ccc(Br)cc12	-25.9	3.6	49.6*	-5.3	-4.4
O=C(CN(Cc1cccs1)C(=O)CCC(=O)Nc1ccccn1)NCc1ccccc1	-11.4	0.5	16.5	-7.0	-1.2
CN(C)c1cccc(/C=C(\C#N)c2ccccc2)c1	54.7*	-111.3	17.2	57.1*	37.2
COC(=O)CNC(=O)c1ccc(F)cc1	-7.1	3.2	-3.1	1.0	11.7
